# Measured values reported in ChEMBL document CHEMBL3120060, “Synthesis, in vitro anticancer evaluation and in silico studies of novel imidazo[2,1-b]thiazole derivatives bearing pyrazole moieties” (2014).
# Experiments:
# Format in all cases: functional
# KM12 = assay: Cytotoxicity against human KM12 cells assessed as cell growth at 10 uM after 48 hrs by SRB assay; conditions: KM12, 48 h, read-out: Activity
# In short: (§1)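 NCI-60 single-dose screen. Cell lines grown in RPMI 1640 with 5% FBS and 2 mM L-glutamine, plated at 5000–40,000 cells/well according to doubling time, then preincubated 24 h at 37 °C in 5% CO2. Compounds dissolved in DMSO, tested at 10^-5 M for 48 h. Adherent cells fixed with cold TCA (10% final) and stained with 0.4% SRB in 1% acetic acid. Growth expressed as percent of untreated control.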
# HCC 2998 = assay: Cytotoxicity against human HCC2998 cells assessed as cell growth at 10 uM after 48 hrs by SRB assay; conditions: HCC 2998, 48 h, read-out: Activity; in short: as §1
# [1] = Cytotoxicity against human UACC257 cells assessed as cell growth at 10 uM after 48 hrs by SRB assay; conditions: UACC-257, 48 h, read-out: Activity
# In short: (§2)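 NCI-60 single-dose screen at 10^-5 M. Adherent lines are grown in RPMI 1640 with 5% FBS and 2 mM L-glutamine, seeded at 5000–40,000 cells/well by doubling time, and preincubated 24 h at 37 °C in 5% CO2. Drug is added from DMSO stock diluted in medium, then 48 h. Cells are fixed in cold TCA (final 10%) for 60 min and stained with 0.4% SRB in 1% acetic acid. Growth is expressed as % of untreated control using time-zero plates.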
# NCI-H522 = assay: Cytotoxicity against human NCI-H522 cells assessed as cell growth at 10 uM after 48 hrs by SRB assay; conditions: NCI-H522, 48 h, read-out: Activity; in short: as §1
# A498 = assay: Cytotoxicity against human A498 cells assessed as cell growth at 10 uM after 48 hrs by SRB assay; conditions: A498, 48 h, read-out: Activity; in short: as §1
# SR = assay: Cytotoxicity against human SR cells assessed as cell growth at 10 uM after 48 hrs by SRB assay; conditions: read-out: Activity
# In short: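 Leukemia line, NCI-60 single-dose screen at 10^-5 M. Cells are grown in RPMI 1640 with 5% FBS and 2 mM L-glutamine, plated by doubling time, and preincubated 24 h at 37 °C with 5% CO2. After 48 h drug exposure, settled cells are fixed with 80% TCA (final 16%) and stained with SRB. Percent growth is calculated against untreated control and time-zero plates.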
# PC-3 = assay: Cytotoxicity against human PC3 cells assessed as cell growth at 10 uM after 48 hrs by SRB assay; conditions: PC-3, 48 h, read-out: Activity; in short: as §1
# IGROV-1 = assay: Cytotoxicity against human IGROV1 cells assessed as cell growth at 10 uM after 48 hrs by SRB assay; conditions: IGROV-1, 48 h, read-out: Activity; in short: as §1
# SW-620 = assay: Cytotoxicity against human SW620 cells assessed as cell growth at 10 uM after 48 hrs by SRB assay; conditions: SW-620, 48 h, read-out: Activity; in short: as §2
# K562 = assay: Cytotoxicity against human K562 cells assessed as cell growth at 10 uM after 48 hrs by SRB assay; conditions: K562, 48 h, read-out: Activity; in short: as §1
# SF-539 = assay: Cytotoxicity against human SF539 cells assessed as cell growth at 10 uM after 48 hrs by SRB assay; conditions: SF-539, 48 h, read-out: Activity; in short: as §1
# UACC-62 = assay: Cytotoxicity against human UACC62 cells assessed as cell growth at 10 uM after 48 hrs by SRB assay; conditions: UACC-62, 48 h, read-out: Activity; in short: as §2
# SN12C = assay: Cytotoxicity against human SN12C cells assessed as cell growth at 10 uM after 48 hrs by SRB assay; conditions: read-out: Activity; in short: as §1
# HOP-92 = assay: Cytotoxicity against human HOP92 cells assessed as cell growth at 10 uM after 48 hrs by SRB assay; conditions: HOP-92, 48 h, read-out: Activity; in short: as §1
# U-251 = assay: Cytotoxicity against human U251 cells assessed as cell growth at 10 uM after 48 hrs by SRB assay; conditions: U-251, 48 h, read-out: Activity; in short: as §2
# RPMI-8226 = assay: Cytotoxicity against human RPMI8226 cells assessed as cell growth at 10 uM after 48 hrs by SRB assay; conditions: RPMI-8226, 48 h, read-out: Activity; in short: as §1
# SK-MEL-5 = assay: Cytotoxicity against human SK-MEL-5 cells assessed as cell growth at 10 uM after 48 hrs by SRB assay; conditions: SK-MEL-5, 48 h, read-out: Activity; in short: as §1
# DU-145 = assay: Cytotoxicity against human DU145 cells assessed as cell growth at 10 uM after 48 hrs by SRB assay; conditions: DU-145, 48 h, read-out: Activity; in short: as §1
# CCRF-CEM = assay: Cytotoxicity against human CCRF-CEM cells assessed as cell growth at 10 uM after 48 hrs by SRB assay; conditions: read-out: Activity; in short: as §1
# MDA-MB-468 = assay: Cytotoxicity against human MDA-MB-468 cells assessed as cell growth at 10 uM after 48 hrs by SRB assay; conditions: MDA-MB-468, 48 h, read-out: Activity; in short: as §1
# ACHN = assay: Cytotoxicity against human ACHN cells assessed as cell growth at 10 uM after 48 hrs by SRB assay; conditions: read-out: Activity; in short: as §1
# NCI-H226 = assay: Cytotoxicity against human NCI-H226 cells assessed as cell growth at 10 uM after 48 hrs by SRB assay; conditions: NCI-H226, 48 h, read-out: Activity; in short: as §1
# [2] = Cytotoxicity against human UO31 cells assessed as cell growth at 10 uM after 48 hrs by SRB assay; conditions: UO-31, 48 h, read-out: Activity; in short: as §2
# HCT-116 = assay: Cytotoxicity against human HCT116 cells assessed as cell growth at 10 uM after 48 hrs by SRB assay; conditions: HCT-116, 48 h, read-out: Activity; in short: as §1
# M14 = assay: Cytotoxicity against human M14 cells assessed as cell growth at 10 uM after 48 hrs by SRB assay; conditions: M14, 48 h, read-out: Activity; in short: as §1
# CAKI-1 = assay: Cytotoxicity against human CAKI-1 cells assessed as cell growth at 10 uM after 48 hrs by SRB assay; conditions: CAKI-1, 48 h, read-out: Activity; in short: as §1
# HL-60(TB) = assay: Cytotoxicity against human HL-60(TB) cells assessed as cell growth at 10 uM after 48 hrs by SRB assay; conditions: HL-60, 48 h, read-out: Activity
# In short: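 NCI-60 single-dose screen: cells grown in RPMI 1640 with 5% FBS and 2 mM L-glutamine, plated at 5000–40,000 cells/well, preincubated 24 h at 37 °C, 5% CO2. Compound dissolved in DMSO, tested at 10^-5 M for 48 h. Cells TCA-fixed, sulforhodamine B stained. Growth expressed as percent of untreated control, referenced to time-zero plates.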
# SF-268 = assay: Cytotoxicity against human SF268 cells assessed as cell growth at 10 uM after 48 hrs by SRB assay; conditions: SF-268, 48 h, read-out: Activity; in short: as §1
# MCF7 = assay: Cytotoxicity against human MCF7 cells assessed as cell growth at 10 uM after 48 hrs by SRB assay; conditions: MCF7, 48 h, read-out: Activity; in short: as §1
SMILES,growth at 10 µM (KM12) [%],growth at 10 µM (HCC 2998) [%],growth at 10 µM [1] [%],growth at 10 µM (NCI-H522) [%],growth at 10 µM (A498) [%],growth at 10 µM (SR) [%],growth at 10 µM (PC-3) [%],growth at 10 µM (IGROV-1) [%],growth at 10 µM (SW-620) [%],growth at 10 µM (K562) [%],growth at 10 µM (SF-539) [%],growth at 10 µM (UACC-62) [%],growth at 10 µM (SN12C) [%],growth at 10 µM (HOP-92) [%],growth at 10 µM (U-251) [%],growth at 10 µM (RPMI-8226) [%],growth at 10 µM (SK-MEL-5) [%],growth at 10 µM (DU-145) [%],growth at 10 µM (CCRF-CEM) [%],growth at 10 µM (MDA-MB-468) [%],further results
Cc1ccc(-c2csc3nc(N4NC(=O)CC4=O)cn23)cc1,115,102,109,95.9,98,84.4,87.3,105,103,94.7,101,91.8,104,75.1,98.1,98.1,95.9,118,95.6,106,growth at 10 µM (ACHN): 90.5%; growth at 10 µM (NCI-H226): 94.4%; growth at 10 µM [2]: 74.7%; growth at 10 µM (HCT-116): 108%; growth at 10 µM (M14): 105%; growth at 10 µM (CAKI-1): 90.1%; growth at 10 µM (HL-60(TB)): 107%; growth at 10 µM (SF-268): 106%; growth at 10 µM (MCF7): 93.9%
O=C1CC(=O)N(c2cn3c(-c4ccc(Cl)cc4)csc3n2)N1,106,102,103,74.1,75.2,74,90,117,104,88.1,101,90.1,88.4,99.4,91.9,85,99.7,105,89.5,104,growth at 10 µM (ACHN): 102%; growth at 10 µM (NCI-H226): 103%; growth at 10 µM [2]: 111%; growth at 10 µM (HCT-116): 93.2%; growth at 10 µM (M14): 100%; growth at 10 µM (CAKI-1): 78.9%; growth at 10 µM (HL-60(TB)): 88.1%; growth at 10 µM (SF-268): 105%; growth at 10 µM (MCF7): 89%
O=C1CC(=O)N(c2cn3c(-c4ccccc4)csc3n2)N1,101,103,97.6,74.9,78.4,83,76.4,91.5,107,94.2,88.2,85,92.2,63.5,84.2,93,89.6,106,98.7,102,growth at 10 µM (ACHN): 81.5%; growth at 10 µM (NCI-H226): 90%; growth at 10 µM [2]: 59.6%; growth at 10 µM (HCT-116): 95.5%; growth at 10 µM (M14): 101%; growth at 10 µM (CAKI-1): 75.9%; growth at 10 µM (HL-60(TB)): 120%; growth at 10 µM (SF-268): 99.5%; growth at 10 µM (MCF7): 85.8%
O=C1CN2C(c3ccc(Cl)cc3)=CSC2=N1,100,101,96.3,87.5,70.2,77.8,101,95.2,101,79.7,94.8,88.7,94.9,111,94.3,89.2,105,102,91.5,106,growth at 10 µM (ACHN): 95%; growth at 10 µM (NCI-H226): 110%; growth at 10 µM [2]: 92.7%; growth at 10 µM (HCT-116): 97.1%; growth at 10 µM (M14): 97%; growth at 10 µM (CAKI-1): 81.3%; growth at 10 µM (HL-60(TB)): 94.2%; growth at 10 µM (SF-268): 100%; growth at 10 µM (MCF7): 90.9%
O=C1CN2C(c3ccccc3)=CSC2=N1,111,97.8,103,94.3,111,86,82.4,104,94.8,88.8,97.5,90.3,91.5,78,93.9,94.4,99.8,112,96.3,106,growth at 10 µM (ACHN): 97.9%; growth at 10 µM (NCI-H226): 102%; growth at 10 µM [2]: 61.3%; growth at 10 µM (HCT-116): 97.6%; growth at 10 µM (M14): 99.9%; growth at 10 µM (CAKI-1): 78.7%; growth at 10 µM (HL-60(TB)): 114%; growth at 10 µM (SF-268): 110%; growth at 10 µM (MCF7): 88.5%
